ChEMBL document CHEMBL4513216, “Probing the Open Global Health Chemical Diversity Library for Multistage-Active Starting Points for Next-Generation Antimalarials” (ACS Infect Dis, 2020)

Assay: Toxicity liver stage against HepG2, at 10uM
Assay type: cell-based
Design: test concentration 10 uM, cell line HepG2-A16-CD81EGFP
Details: human, HepG2-A16-CD81EGFP cells; read-out: INHIBITION
In short: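 Uninfected HepG2-A16-CD81EGFP cells, 3 × 10^3 per well, 1536-well, plated on prespotted compound at 10 μM final, parasite-free screening media added to match infected plates; puromycin 10 μM positive, DMSO 0.5% negative; run in parallel with 48 h PbLuc assay at 37 °C, 5% CO2; viability by CellTiter-Glo luminescence, normalized to controls.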

Structure (SMILES)	cytotoxicity at 10 µM
OC[C@@H]1[C@H]2CN(c3ccccn3)CCN2C[C@H]1c1ccccc1	-8.43%
O=C(NCc1nc2ccccc2[nH]1)c1cc2n(n1)CCCO2	-5.43%
O=C(c1ccccn1)N1CCC(Oc2ncccc2Cl)CC1	3.07%
c1ccc(N2CCc3ncnc(C4CC4)c3CC2)nc1	-157%
COCC1Cn2nnc(-c3cnn(C)c3)c2CN1Cc1ccc(C)o1 (stereo not given)	4.82%
CCOCC(=O)N1CCCn2c(CN3CCCCC3)nnc2C1	-110%
O=S(=O)(C1CC1)N1CCC2(CC1)CC(Oc1ccccn1)CO2 (stereo not given)	-139%
CC1(c2nccs2)CCN(C(=O)CC2CCOCC2)CC1	-0.29%
Cc1csc2c(C3CCCN(C(=O)CCCn4cncn4)C3)nc(C)n12 (stereo not given)	7.69%
O=C(O)c1ccccc1-n1cnc(CN2CCc3ccccc32)c1	11.7%
CSc1ncc(C(=O)N(C)C(C)Cc2ccccn2)cn1 (stereo not given)	15.9%
CNC(=O)c1cccc(CC2COCCN(Cc3ccc(C)o3)C2)n1 (stereo not given)	0.166%
COc1ccc(C(NC(=O)c2cccc[n+]2[O-])C2CC2)cc1 (stereo not given)	7.12%
O=C(NCC1CCS(=O)(=O)C1)N(Cc1ccncc1)C1CC1 (stereo not given)	-138%
CSCc1ccc(CNCCCN2CCOCC2)o1	5.81%
CN(Cc1ccco1)Cc1ccccc1CNC(=O)c1c[nH]nn1	-2.89%
CCC(CO)NC(=O)NCc1cc(C#N)ccc1F (stereo not given)	-1.22%
Cc1cccc2nc(CSCc3nnnn3C(C)C)cn12	1.24%
CCc1nc(CC(=O)NC(C#N)CC(C)C)cs1 (stereo not given)	9.17%
CC(=O)N1CCN(C2CCCCc3ccccc32)CC1 (stereo not given)	-46.3%
Cc1ccnc(NC(=O)CSCc2cccnc2)c1	-42.2%
Cc1nc(C(=O)N2CCN(C(C)c3ccccc3F)CC2)cs1 (stereo not given)	-0.462%
COc1cccc(CC(=O)N2CC[C@@H]3CN(C)S(=O)(=O)[C@@H]3CC2)c1	-2.36%

Structure (SMILES)	cytotoxicity at 10 µM
COC[C@@H]1CC[C@H]2[C@H](CCN2S(=O)(=O)c2ccc(C)cc2)O1	-1.05%
COc1cccc(CC(=O)N2CCCN(c3ccnc(C)c3)CC2)c1	-7.06%
Nc1ncc(C(=O)N2CCC(O)(CO)CC2)c(-c2ccccc2)n1	-144%
CN1CCN(C(=O)N2CCC3(CCCN(C4CCOCC4)C3=O)C2)CC1 (stereo not given)	-129%
CN1CCN(CC(C)(C)C)CC1CCO (stereo not given)	1.88%
Cc1nccn1CCN(C)c1nc(-c2cccnc2)nc2c1CCNC2	-21.2%
NC(=O)CCC(=O)N1CCc2[nH]nc(-c3ccc4c(c3)OCO4)c2C1	-142%
Cc1ccncc1C(=O)N1CC[C@@]2(O)CCN(C3CCCCC3)C[C@H]2C1	-125%
CCCSCC(=O)N1CCN(c2ccc(C)cc2)CC1C (stereo not given)	-165%
Cc1cc2occ(CC(=O)N3CCC4(CCCN(C)C4=O)C3)c2cc1Cl (stereo not given)	-4.03%
CC(C)=CCN1CCN(Cc2ncc[nH]2)[C@H]2CS(=O)(=O)C[C@H]21	5.44%
Cc1cc(NC(=O)CN2CCN(c3nc(C)cs3)C(C)C2)on1 (stereo not given)	-1.81%
CCOc1ncccc1NC(=O)NCC(C)O (stereo not given)	-5.68%
CC(C)c1cnc(CN(C)C2CCN(CCc3cnn(C)c3)C2)o1 (stereo not given)	-7.12%
CC(O)CN1CCN(C(=O)c2sccc2C2CC2)CC1 (stereo not given)	1.83%
CCc1n[nH]c(C2CN(C(=O)c3cncnc3CC)CCO2)n1 (stereo not given)	-5.65%
O=C(CCc1nccs1)N1CCCC(n2ccnc2)C1 (stereo not given)	-16%
O=C(C1CC1)N1CC2(CCNCC2)C1	-0.832%
CCN1CCN(C)C(=O)C12CCN(Cc1csc(C)n1)CC2	1.53%
O=C(c1ncccn1)N1CC[C@H]2OCC[C@@]2(COc2ccccn2)C1	-146%
CN1CCN(C(=O)[C@H]2C[C@@H]3CN(c4ncc(F)cn4)C[C@@H]3N2C)CC1	-136%
CC(C)Nc1ncnc2c1CCN(C(=O)NCc1cccnc1)CC2	-150%
